Measurements of several laboratories.
Each line is one published result; the experiments were not run side by side.
Target: Serine/threonine-protein kinase mTOR (MTOR, Homo sapiens, UniProt P42345)

| Compound | assay | setting | measurement | result |
| --- | --- | --- | --- | --- |
| C=CC(=O)Nc1cc(Nc2nccc(Nc3cc(Cl)c(F)cc3C(C)(C)O)n2)c(OC)cc1N1CC[C@@H](N(C)C)C1 | enzyme activity, inhibitor | 1 µM | inhibition | 6% |
| CS(=O)(=O)NCC[C@H](NC(=O)c1cncc2c1cnn2-c1ccc(F)cc1)c1ccnc(S(C)(=O)=O)c1 | cell-free assay, competition with immobilised ligand | 1 µM | remaining binding | 88% |
| Nc1ncnc2occ(-c3ccc(NC(=O)Nc4cc(C(F)(F)F)ccc4F)cc3)c12 | enzyme activity, inhibitor | 20 µM | remaining activity | 74% |
| CN1CC(Oc2cnc(C#N)cc2-c2ccn3nc(NC(=O)C4CC4)cc3c2)C1 | enzyme activity, inhibitor | 1 µM | inhibition | 1% |
| COc1cc(Cl)c(C(=O)N[C@@H](CN[C@H]2CC[C@@H](N)CC2)Cc2ccc(C#N)cc2)cc1-c1ccc(CN[C@H](C)c2ccc(C)cc2)o1 | enzyme activity, inhibitor | 1 µM | remaining activity | 98% |
| O=C(CSc1nc2nccnc2c(=O)n1CCc1ccccc1)Nc1ccccc1 | enzyme activity, inhibitor | 10 µM | inhibition | 31% |
| CCCCN(CCCC)C(=O)CN1C[C@@H](c2cc(OC)c3c(c2)OCO3)[C@H](C(=O)O)[C@H]1CC(C)(C)CCC | cell-free assay, competition with immobilised ligand | 1 µM | remaining binding | 100% |
| CCN(CC)c1ccc(C2=NNC(=O)CC2C)cc1[N+](=O)[O-] (centres unmarked) | enzyme activity, inhibitor | 10 µM | remaining activity | 110% |
| Cc1cnc(NC2CCOCC2)nc1-n1cnc(C(=O)NC(CN)c2cc(F)cc(Cl)c2)c1 (centres unmarked) | enzyme activity, inhibitor, radiometric | 1 µM | remaining activity | 82% |
| CN([C@@H]1CCc2c(CC(=O)O)c3ccccc3n2C1)S(=O)(=O)c1ccc(F)cc1 | cell-free assay, competition with immobilised ligand | 1 µM | remaining binding | 100% |
| CC(C)(C)c1nc(-c2cccc(NS(=O)(=O)c3c(F)cccc3F)c2F)c(-c2ccnc(N)n2)s1 | enzyme activity, inhibitor, radiometric | 1 µM | remaining activity | 99% |
| Cn1cc(Cl)c2c(Oc3c(F)cc(Nc4cc(Cl)nc(N)n4)cc3F)ccnc21 | cell-free assay, competition with immobilised ligand | 0.1 µM | remaining binding | 85% |
| CN(c1nccc(-c2cnn3ncccc23)n1)C1CC1 | cell-free assay | 1 µM | remaining signal | 100% |
| CNCc1ccc(-c2cc(-c3nc(-c4ccc(S(=O)(=O)C(C)C)cc4)cnc3N)on2)cc1 | enzyme activity, inhibitor | 2 µM | inhibition | 37% |
| CS(=O)(=O)Nc1cccc(-c2csc(NC(=O)CSc3nc4nccnc4c(=O)n3CCc3ccccc3)n2)c1 | enzyme activity, inhibitor | 10 µM | inhibition | 1% |
| C[C@@H](c1cccc(C#N)c1)n1cc(Cl)cc(C(N)=O)c1=N | cell-free assay, competition with immobilised ligand | 1 µM | remaining binding | 96% |
| COc1cc2ncnc(Nc3ccc(Oc4ccccc4)c(C)c3C)c2cc1OC | enzyme activity, inhibitor | 1 µM | inhibition | 0% |
